Screening results (PubChem)
Sampled rows, rich in hits. Any-hit rate of the full collection: about 1.3%.
Diaphorase inh: diaphorase inhibition or chemical oxidation counter-screen; diaphorase resazurin-to-resorufin fluorescence, NADH, 16 min; bacterial (C. kluyveri) enzyme, not human; inhibition, % at 20 µM; hit rate 0.69% among 190,000; AID 1217;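 active = primary screen inhibition at 20 µM above a set limit, cut at about 50% in these data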;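 also: plate controls were DMSO with full reaction for no effect and wells lacking NADH for full effect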
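Test system: Clostridium kluyveri diaphorase enzyme / Quantity: diaphorase at 0.14 U/mL in enzyme working solution / Incubation: 16-min room-temperature incubation before reading / Benchmarks: NADH-free wells as positive control, DMSO-only neutral wells / Signal: resorufin fluorescence 544/590 nm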
PfG6PD inh: PfG6PD (Plasmodium falciparum) enzyme inhibition; PfGluPho enzyme, NADPH resazurin-diaphorase fluorescence; inhibition, % at 20 µM; hit rate 0.78% among 350,000;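 active = inhibition reaching at least a set limit at 20 µM in the primary screen, cut at about 59% in these data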;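 also: 0% = DMSO wells with substrate and 100% = DMSO wells lacking glucose-6-phosphate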
Diaphorase act: activates diaphorase or chemically reduces, flagging diaphorase assay artifacts | Diaphorase/resazurin coupled assay, resorufin fluorescence, 16 min; stronger effect = higher value; 1 = vehicle wells, 0 = NADH-free wells | activation factor at 20 µM | hit rate 0.005% among 190,000 | AID 1229;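 active = diaphorase activity raised at least twofold by the compound at 20 µM; inactive = activation factor below 2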
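Material: Purified diaphorase enzyme from Clostridium kluyveri | Buffer or medium: 50 mM HEPES pH 7.4 with 4.542 mM MgCl2, 0.005% Tween 20 | Times: 16 min enzyme reaction, ambient temperature | Signal: Red resorufin fluorescence at 544/590 nm excitation/emission | Measure: Increased resorufin signal from activators or reducing compounds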
HKDC1 inh: HKDC1 (human) hexokinase inhibition; hit rate 0.16% among 340,000; recombinant HKDC1, G6PDH/diaphorase resazurin coupled fluorescence; inhibition, % at 20 µM; Q2TB90;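 active = inhibition above about 35% when tested at 20 µM, limit read from the data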;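 also: plate controls were DMSO wells with enzyme for no effect and DMSO wells lacking enzyme for full effect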
Target sequence (Q2TB90 whole entry, looked up): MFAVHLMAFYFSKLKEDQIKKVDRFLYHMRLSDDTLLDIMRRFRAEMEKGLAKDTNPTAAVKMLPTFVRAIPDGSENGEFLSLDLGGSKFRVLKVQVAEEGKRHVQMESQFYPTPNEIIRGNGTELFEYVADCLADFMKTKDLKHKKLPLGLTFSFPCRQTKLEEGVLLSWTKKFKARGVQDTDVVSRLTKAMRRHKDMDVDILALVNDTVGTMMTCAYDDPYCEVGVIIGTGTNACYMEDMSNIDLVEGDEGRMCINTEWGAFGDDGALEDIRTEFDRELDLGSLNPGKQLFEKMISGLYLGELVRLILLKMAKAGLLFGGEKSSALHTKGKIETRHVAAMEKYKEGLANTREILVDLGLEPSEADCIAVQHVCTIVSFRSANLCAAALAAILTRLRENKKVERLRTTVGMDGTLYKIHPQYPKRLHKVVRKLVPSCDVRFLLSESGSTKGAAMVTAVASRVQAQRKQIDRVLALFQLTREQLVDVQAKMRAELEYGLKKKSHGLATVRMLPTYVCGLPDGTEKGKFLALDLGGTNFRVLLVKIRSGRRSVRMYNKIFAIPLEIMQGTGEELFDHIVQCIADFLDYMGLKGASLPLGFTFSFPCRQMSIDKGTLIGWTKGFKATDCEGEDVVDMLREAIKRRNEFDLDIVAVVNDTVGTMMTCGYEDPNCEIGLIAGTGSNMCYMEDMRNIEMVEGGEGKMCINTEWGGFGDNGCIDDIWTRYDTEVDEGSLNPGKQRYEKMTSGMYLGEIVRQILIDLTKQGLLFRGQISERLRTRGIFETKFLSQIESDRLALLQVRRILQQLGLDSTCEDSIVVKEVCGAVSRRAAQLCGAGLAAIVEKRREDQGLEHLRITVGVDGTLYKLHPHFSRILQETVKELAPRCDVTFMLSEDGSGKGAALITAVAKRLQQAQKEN
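Test system: HK5 enzyme. Quantity: 5 µg/mL HK5 final. Reagent: glucose and ATP substrates. Schedule: 90 min reaction incubation at room temperature, dark. Technique: resazurin-to-resorufin fluorescence via G6PDH and diaphorase coupling, 525/613 nm. Control set: DMSO wells with and without enzyme mix.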
G6PDH counter: inhibits Leuconostoc G6PDH, flagging false hits in G6PDH-based assays. Purified L. mesenteroides G6PDH, diaphorase/resazurin coupled fluorescence, 45 min. inhibition, % at 5 µM. hit rate 0.12% among 200,000; in the data active = inhibition above about 50%
An asterisk follows results filed as active; . = not tested or not shown.

SMILES	Diaphorase inh	PfG6PD inh	Diaphorase act	HKDC1 inh	G6PDH counter
COc1ccc(N2CCN(C(=O)Cc3ccc(C)cc3)CC2)cc1	.	25	.	-2	.
Nc1ccc2c(c1)OC1(CCCC1)O2	52*	49	0.5	15	12
O=C(NNC(=S)NC(=O)C12CC3CC(CC(C3)C1)C2)c1ccncc1	51*	-21	0.5	-16	1
CCN(CC)S(=O)(=O)c1cccc(-c2n[nH]c(=S)n2/N=C/c2ccc(OC)cc2)c1	78*	9	0.2	-2	6
O=C1C2=C(c3ccccc31)[N+](=O)[C@@H]1CCCC[C@@H]1N2[O-]	76*	16	0.2	6	28
O=C(COC(=O)c1cccc(-n2cnnn2)c1)Nc1c(Cl)cccc1C(F)(F)F	.	-1	.	-5	.
O=C(NCCO)c1cc2ccccc2cc1O	52*	33	0.5	-1	-2
CCC(C)n1c(=S)[nH]c2c(sc3ccc([N+](=O)[O-])cc32)c1=O (centres undefined)	62*	-2	0.4	-1	-8
Oc1ccc(CN2CCC(Cc3ccccc3)CC2)c2cccnc12	62*	-14	0.4	-7	29
Cc1cc2ccccn2c1C(=O)c1ccc([N+](=O)[O-])cc1[N+](=O)[O-]	.	4	.	-7	.
Cc1c(C(=O)OCc2ccc(F)cc2)sc2nc3n(c(=O)c12)CCC3	.	-7	.	-1	.
C=CCn1c2ccccc2c2nnc(SCCCn3c(=O)[nH]c4ccccc43)nc21	57*	42	0.4	32	-26
COC(=O)Oc1nsnc1N1CCOCC1	2	61*	1	-25	-5
Cc1ccc(C(=O)C(c2ccccc2)N2Cc3ccccc3C2=N)cc1 (centres undefined)	9	65*	0.9	1	7
Nc1cccc2cnccc12	54*	29	0.5	5	30
Cc1ccc(NC(=O)COC(=O)CCc2ccc(S(=O)(=O)N3CCOCC3)cc2)cc1C	15	9	0.9	4	7
Cc1ccc(-n2c(=O)[nH]c3c(oc4ccccc43)c2=O)cc1	20	-5	0.8	6	7
Oc1ccc(N=Cc2ccc(OCc3ccccc3)cc2)cc1	53*	87*	0.5	0	39
CCNC(=O)C(=O)N/N=C/c1cc([N+](=O)[O-])ccc1O	53*	31	0.5	-18	28
CCCn1c(N)c(C(=S)NC(=O)C2CC2)c(=O)n(C)c1=O	52*	7	0.5	-6	-10
CCN(CC)C(=O)CSc1nc2c(sc(=S)n2-c2ccccc2)c(=O)[nH]1	69*	-10	0.3	12	2
CC(C)NC(=O)NC(=O)COC(=O)C1(C)CC1(Cl)Cl (centres undefined)	9	-1	0.9	0	-2
O=C(CSc1nc(-c2ccc(F)cc2)nc2c1Cc1ccccc1O2)Nc1cccc(C(=O)O)c1	61*	-39	0.4	57*	-5
c1ccc(-c2nnc(CSc3ccc4c(c3)OCCO4)o2)cc1	59*	3	0.4	18	4
N#Cc1sc2nc3c(c(-c4ccco4)c2c1N)CCCC3	52*	2	0.5	4	8
SMILES	Diaphorase inh	PfG6PD inh	Diaphorase act	HKDC1 inh	G6PDH counter
CN=CC1=C(O)c2ccccc2C1=O	14	1	0.9	-8	5
CC(C)(C)c1nnc(NC(=O)c2ccc3c(c2)OCO3)s1	.	105*	.	-6	.
CCCCNC(=O)c1cn(CC)c2cc(N3CCN(C)CC3)c(F)cc2c1=O	.	9	.	-2	.
COc1ccc2[nH]c3c(=O)n4c(nc3c2c1)SCC4	13	7	0.9	0	-5
CNc1ccc(Br)cc(C(=O)/C=C/c2cccc(Cl)c2Cl)c1=O	68*	48	0.3	23	31
CCOC(=O)c1sc2nc(N3CCCC3)c3c(c2c1N)CC(C)(C)OC3	15	-3	0.8	2	4
Cc1ccc(C)c(NC(=O)c2cc(S(=O)(=O)N3CCOCC3)cn2C)c1	.	-10	.	-3	.
COc1ccc2c(c1)-c1nc(/N=C/c3ccccc3O)sc1CC2	54*	32	0.5	3	-6
COc1ccc(NC(=O)COC(=O)CCNC(=O)c2ccco2)cc1Cl	.	-1	.	-7	.
CN(CC(=O)Nc1cccc(F)c1)C(=O)c1ccc(-c2ccc(Cl)cc2)o1	.	16	.	-1	.
CC(=O)NS(=O)(=O)c1ccc(NC(=O)c2cc(-c3ccc(C)cc3)nc3ccccc23)cc1	3	9	1	-8	10
C[C@H](CO)N1C[C@H](C)[C@@H](CN(C)C(=O)c2ccc(F)cc2)Oc2cc(Br)ccc2S1(=O)=O	.	0	.	.	.
O=C(N/N=C1\CC2CC=CC12)c1ccccc1Cl (centres undefined)	0	-15	1	-6	12
COC(=O)c1cccc(-n2sc3ccccc3c2=O)c1	.	117*	.	2	.
Cc1c(C#N)c2ccccc2n1CCOc1ccccc1F	23	12	0.8	15	2
COc1ccc(N2CCN(C(=O)c3cc(=O)c4cc(C)cc(C)c4o3)CC2)cc1	.	3	.	3	.
CC(N=Cc1cccc(O)c1O)c1ccccc1 (centres undefined)	51*	51	0.5	11	52*
CC1OC(OCC2OC(Oc3c(-c4ccc(O)cc4)oc4cc(O)cc(O)c4c3=O)C(O)C(O)C2O)C(O)C(O)C1O (centres undefined)	12	17	0.9	3	16
O=Cc1ccc(OCCN2CCCC2=O)cc1	.	-6	.	1	.
CN1CCc2c(sc(NC(=O)c3ccc([N+](=O)[O-])o3)c2C(N)=O)C1	.	42	.	9	.
CCCOC(=O)c1cccc(Nc2nc(-c3cccnc3)nc3ccccc23)c1	4	10	1	4	14
O=C(c1cc2c(=O)n3ccccc3nc2s1)N1CCc2ccccc2C1	57*	.	0.4	.	7
CC1CCCCN1c1nnc(NC(=O)Cn2c(=O)oc3ccccc32)s1 (centres undefined)	62*	-11	0.4	0	7
N/C(Cc1ccc([N+](=O)[O-])cc1)=N\OC(=O)Cc1ccc(Cl)cc1	11	10	0.9	7	5
Cn1c(SCc2ccc(Br)cc2)nnc1-c1ccncc1	3	-4	1	-3	-12
O=C(O)c1ccccc1S(=O)(=O)Cc1ccccc1	12	3	0.9	-4	10
Cc1ccc(NC(=O)CN2C(=O)S/C(=C/c3ccc(-c4cccc(C(=O)O)c4)o3)C2=O)cc1	57*	-13	0.4	29	9
CCOc1c(OC(C)=O)ccc(/C=C2\N=C(SCC)SC2=O)c1[N+](=O)[O-]	18	21	0.8	15	0
Cc1ccc2nc(C)cc(N3CCOCC3)c2c1	9	16	0.9	-4	8
COc1ccc(C(=O)Nc2nnc(S(=O)(=O)N3CCCCCC3)s2)cc1OC	.	-32	.	3	.
